Assays:
NCI-H1734 cells = assay: Cell viability; type: cell-based, human; details: NCI-H1734 versus A549, 48 hours
A549 cells = assay: Cell viability; type: cell-based; details: Homo sapiens, A549, 48 h
Procedure, shortened: (§1)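 Cells per 384-well: A549 1000 (RPMI), HeLa 1000 (DMEM), MCF-7 500 (DMEM), PC3 4000 (F12-K), NCI-H2122 1000 (RPMI), NCI-H1563 1500 (RPMI); all with 10% FBS. Test compound added 24 h after plating, 48 h exposure. Readout: 25% CellTiter-Glo in PBS, 10 min, luminescence, normalized to DMSO. Dose curves: mean of 8 replicates ± s.d.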

HeLa cells [1] = assay: Compound sensitivity testing; type: cell-based, human; details: for activity compared with (R)-DNMDP: cell viability, (R)-des-nitro analogues
Procedure, shortened: as §1

NCI-H1563 cells = assay: Compound sensitivity testing; type: cell-based; details: Homo sapiens, NCI-H1563, 48 h
Procedure, shortened: as §1

NCI-H2122 cells = assay: Compound sensitivity testing; type: cell-based; details: Homo sapiens, NCI-H2122, 48 h
Procedure, shortened: as §1

MCF7 cells = assay: Compound sensitivity testing; type: cell-based; details: Homo sapiens, MCF7, 48 h
Procedure, shortened: as §1

PC3 cells = assay: Compound sensitivity testing; type: cell-based; details: Homo sapiens, PC-3, 48 h
Procedure, shortened: as §1

[2] = tested on: 766 genomically characterized cancer cell lines; assay: Large-scale cell-line viability measurements; type: cell-based, human; details: of 766 cancer cell lines, 72 hours, 66.4 µM to 2 nM
Procedure, shortened: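 500 cells/well in 1536-well plates, each line in its preferred medium; overnight incubation. Test compound acoustically dispensed at 16 concentrations, 66.4 µM–2 nM, 2-fold steps, in duplicate. After 72 h, ATP measured by CellTiter-Glo, normalized to media-only and DMSO wells. Curves fit to 2- or 3-parameter sigmoids. Sensitivity metric: AUC of optimal 8-point curve by numeric integration.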

HeLa cells [3] = assay: Caspase activity; type: cell-based, human; details: 48 hours (caspase), 36 hours (PARP)
Procedure, shortened: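 HeLa cells (1000/well, 384-well) in growth medium with 10% FBS; test compound added 24 h after plating. Caspase: 48 h exposure, Caspase-Glo added, luminescence read. PARP: 36 h exposure to test compound or staurosporine; NP-40 lysis; immunoblot for PARP (1:1000) and actin (1:20,000), infrared imaging.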

[4] = tested on: PDE3A complex with V5-tagged SIRT7 and SLFN12; assay: PDE3A immunoprecipitation and V5 immunoblot; type: cell-based, human; details: HeLa, 10 µM, 4 hours, co-immunoprecipitation
Procedure, shortened: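 HeLa cells transfected with V5-tagged SIRT7, SLFN12 or GFP constructs. At 72 h, treated 4 h with 10 µM test compound or trequinsin. Lysis in ModRipa (1% NP-40, 50 mM Tris-HCl pH 7.8, 150 mM NaCl, 0.1% deoxycholate, 1 mM EDTA). 2 mg lysate with 1 µg anti-PDE3A overnight at 4 °C, then Protein A/G beads 1 h. LDS elution; immunoblots for V5 (1:5000) and PDE3A (1:1000).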

234 kinases = assay: Millipore KinaseProfiler panel; type: biochemical, human; details: 10 µM DNMDP
HeLa cells [5] = assay: Rescue of DNMDP induced cytotoxicity; type: cell-based, human; details: 48 hours; for rescue of DNMDP cytotoxicity: DNMDP in combination, dose response; for rank in bioactives screen for rescue of cell death induced by DNMDP: 20 µM compound with 30 nM DNMDP, 1600 compounds; for competition with DNMDP (rescue): up to 10 µM
Procedure, shortened: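 HeLa cells (1000/well, 384-well) in DMEM with 10% FBS and 1% Pen/Strep. 24 h after plating, 1600 bioactives added at 20 µM together with cytotoxic agent at 30 nM final; 48 h incubation. Follow-up combinations used indicated PDE3/pan-PDE inhibitor concentrations with single data points. CellTiter-Glo viability expressed as percentage of untreated DMSO control.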

PDE3A = PDE3A (Homo sapiens, UniProt Q14432); assay: Linker-affinity purification with DNMDP-2L resin and PDE3A immunoblot; type: binding; details: HeLa cell lysate, 10 µM competitor
Chain of PDE3A (Q14432 whole entry): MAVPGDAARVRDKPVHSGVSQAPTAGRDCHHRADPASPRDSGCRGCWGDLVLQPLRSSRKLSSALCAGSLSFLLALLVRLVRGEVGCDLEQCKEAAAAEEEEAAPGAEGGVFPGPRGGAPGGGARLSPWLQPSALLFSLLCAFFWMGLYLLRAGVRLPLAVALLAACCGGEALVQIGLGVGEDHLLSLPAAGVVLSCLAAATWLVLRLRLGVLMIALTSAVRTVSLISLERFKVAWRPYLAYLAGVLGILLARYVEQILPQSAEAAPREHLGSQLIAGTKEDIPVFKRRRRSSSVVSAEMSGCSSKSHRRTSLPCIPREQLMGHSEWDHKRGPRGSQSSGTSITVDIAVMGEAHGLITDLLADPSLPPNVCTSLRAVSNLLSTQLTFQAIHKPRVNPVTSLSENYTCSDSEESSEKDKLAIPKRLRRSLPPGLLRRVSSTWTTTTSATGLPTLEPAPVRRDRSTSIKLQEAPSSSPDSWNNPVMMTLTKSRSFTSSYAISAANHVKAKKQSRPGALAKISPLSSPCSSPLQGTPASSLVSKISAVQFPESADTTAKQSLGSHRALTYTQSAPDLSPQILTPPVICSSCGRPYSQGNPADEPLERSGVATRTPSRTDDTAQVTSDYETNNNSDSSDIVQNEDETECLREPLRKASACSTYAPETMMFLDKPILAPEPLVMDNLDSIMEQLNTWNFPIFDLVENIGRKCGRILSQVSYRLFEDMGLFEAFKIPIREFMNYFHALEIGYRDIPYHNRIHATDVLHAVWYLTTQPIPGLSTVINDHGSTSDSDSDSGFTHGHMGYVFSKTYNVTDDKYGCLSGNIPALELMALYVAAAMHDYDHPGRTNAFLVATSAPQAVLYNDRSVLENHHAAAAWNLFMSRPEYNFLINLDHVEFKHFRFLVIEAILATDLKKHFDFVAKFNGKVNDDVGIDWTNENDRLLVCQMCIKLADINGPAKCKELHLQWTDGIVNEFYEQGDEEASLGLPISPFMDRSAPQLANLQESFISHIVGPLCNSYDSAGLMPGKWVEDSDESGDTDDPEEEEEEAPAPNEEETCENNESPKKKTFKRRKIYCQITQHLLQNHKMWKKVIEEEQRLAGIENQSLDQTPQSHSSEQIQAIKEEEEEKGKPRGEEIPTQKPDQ
Procedure, shortened: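 200 µg lysate incubated 4 h with resin-coupled linker analogue, competitor compounds added beforehand. Three washes in buffer with 10 µM compound. Bound protein resolved by SDS-PAGE; anti-PDE3A immunoblot (1:1000, overnight, 4 °C); infrared detection.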

PDE3 = details: read-out: PDE3 IC50; cited from earlier work

Structure (SMILES): CCN(CC)c1ccc(C2=NNC(=O)CC2C)cc1[N+](=O)[O-] (stereo not shown) [DNMDP, 6-(4-(diethylamino)-3-nitrophenyl)-5-methyl-4,5-dihydropyridazin-3(2H)-one]
- selective toxicity in dose-response retest (NCI-H1734 cells): specifically toxic to the NCI-H1734 cell line
- EC50 (A549 cells): > 1000 nM
- EC70 concentration (HeLa cells [1]; HeLa, 48 hours): 30 nM
- EC50 (HeLa cells [1]; Homo sapiens, HeLa, 48 h): 10 to 100 nM
- EC50 (NCI-H1563 cells): 10 to 100 nM
- EC50 (NCI-H2122 cells): 10 to 100 nM
- EC50 (MCF7 cells): > 1000 nM
- EC50 (PC3 cells): > 1000 nM
- number of cell lines sensitive with a robust Z-score lower than -4 [2]: 22 cell lines
- induction of apoptosis (caspase activity, PARP cleavage) (HeLa cells [3]): undergo apoptosis
- complex formation of V5-tagged SIRT7 and SLFN12 with PDE3A [4]: enhanced complex formation
- kinase inhibition across 234 kinases (234 kinases): no kinase inhibition

Structure (SMILES): CCN(CCOCCOCCNC(=O)OC(C)(C)C)c1ccc(C2=NNC(=O)C[C@H]2C)cc1 [DNMDP-2L]
- rescue of DNMDP cytotoxicity (HeLa cells [5]): same DNMDP cytotoxicity rescue phenotype as non-cytotoxic PDE3 inhibitors

Structure (SMILES): CCN(CC)c1ccc(C2=NNC(=O)C[C@H]2C)cc1 [DNMDP-2]
- activity compared with (R)-DNMDP (HeLa cells [1]): tested similarly to (R)-DNMDP

Structure (SMILES): CCN(CC)c1ccc(C2=NNC(=O)CC2C)cc1 (stereo not shown) [DNMDP-3]
- activity compared with (R)-DNMDP (HeLa cells [1]): tested similarly to (R)-DNMDP

Structure (SMILES): CN(C(=O)CCCOc1ccc2[nH]c(=O)ccc2c1)C1CCCCC1 [cilostamide]
- rescue of DNMDP cytotoxicity (HeLa cells [5]): able to rescue DNMDP cytotoxicity in a dose-dependent manner

Structure (SMILES): O=C1CCc2cc(OCCCCc3nnnn3C3CCCCC3)ccc2N1 [cilostazol]
- rank in bioactives screen for rescue of cell death induced by DNMDP (HeLa cells [5]): three most potent compounds

Structure (SMILES): OCCN(CCO)c1nc(N2CCCCC2)c2nc(N(CCO)CCO)nc(N3CCCCC3)c2n1 [dipyridamole]
- competition with DNMDP (rescue) (HeLa cells [5]): not effective competitors

Structure (SMILES): CC(C)C(=O)c1c(C(C)C)nn2ccccc12 [idubilast]
- competition with DNMDP (rescue) (HeLa cells [5]): not effective competitors

Structure (SMILES): C[C@@H]1CC(=O)NN=C1c1ccc(NN=C(C#N)C#N)cc1 [levosimendan]
- rank in bioactives screen for rescue of cell death induced by DNMDP (HeLa cells [5]): three most potent compounds
- rescue of DNMDP cytotoxicity (HeLa cells [5]): able to rescue DNMDP cytotoxicity in a dose-dependent manner

Structure (SMILES): Cc1[nH]c(=O)c(C#N)cc1-c1ccncc1 [milrinone]
- rank in bioactives screen for rescue of cell death induced by DNMDP (HeLa cells [5]): three most potent compounds
- rescue of DNMDP cytotoxicity (HeLa cells [5]): able to rescue DNMDP cytotoxicity in a dose-dependent manner

Structure (SMILES): CCCc1nn(C)c2c(=O)[nH]c(-c3cc(S(=O)(=O)N4CCN(C)CC4)ccc3OCC)nc12 [sildenafil]
- competition with DNMDP (rescue) (HeLa cells [5]): not effective competitors

Structure (SMILES): COc1cc2c(cc1OC)-c1c/c(=N\c3c(C)cc(C)cc3C)n(C)c(=O)n1CC2 [trequinsin]
- effect on HeLa cell viability (HeLa cells [1]; HeLa, up to 10 µM, 48 hours): did not affect HeLa cell viability in any detectable way
- blocking of PDE3A binding to the tethered linker analogue (PDE3A): blocked
- IC50 (PDE3): 0.25 nM

Structure (SMILES): CCCc1nc(C)c2c(=O)[nH]c(-c3cc(S(=O)(=O)N4CCN(CC)CC4)ccc3OCC)nn12 [vardenafil]
- competition with DNMDP (rescue) (HeLa cells [5]): not effective competitors
